Assay results published in PubChem BioAssay AID809 (SRMLSC, 2007).
Calls of active or inactive are those of the source.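 Rule for the calls: active = EC50 for reversing nicotinamide-shortened yeast lifespan at or below a set limit; inactive = EC50 above that limit.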

Tested on: S. cerevisiae DeaD BB579, nicotinamide rescue growth, OD615 48 h
Assay: rescue of nicotinamide-suppressed growth of yeast BB579, dose response, yeast lifespan extension project, S. cerevisiae (AID 809)
Procedure, shortened: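 Assay system: Saccharomyces cerevisiae DeaD strain BB579, log-phase cells; Medium: CSMM-D glucose restrictive medium; Dosing: compounds from 0.078 to 10 µM final, 0.5% DMSO; Times: 4 h pre-incubation, 48 h exposure at 30 °C; Technique: optical density at 615 nm (absorbance); Evaluation: culture saturation density reflecting mother-cell replicative lifespan.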

SMILES | EC50
Cc1nn(-c2c(Cl)cc(Cl)cc2Cl)c(=O)c2ccccc12 | 6.34 µM
O=C1C=CC2C(c3ccc4c(c3)OCO4)CC1N2Cc1ccccc1 (stereo not drawn) | 6.04 µM
CCCCCCCCn1c(=O)c(C(=O)OCC)c(O)c2ccccc21 | 9.18 µM
CN1C(=O)C(Cl)(Cl)C(=O)c2ccccc21 | > 10 µM (inactive)
CCc1ccc2c(c1)CCCN2C(=O)c1ccccc1C(=O)O | 9.34 µM
COc1ccc(CC(=O)Nc2ccc3c(c2)CCC3)cc1S(=O)(=O)N1CCOCC1 | > 10 µM (inactive)
CCOc1ccc2nc(NCCNC(=O)Nc3ccccc3)c(C#N)cc2c1 | > 10 µM (inactive)
O=C1CC(c2ccccc2)CC(O)=C1C=NCCN1CCN(C(=O)Nc2ccccc2)CC1 (stereo not drawn) | 6.64 µM
Cc1cc(C)c(NC(=O)/C(=C/c2ccccc2)c2ccccc2)c(C)c1 | > 10 µM (inactive)
Cc1c(NC(=O)C(=O)/C=C(/O)c2ccccc2)c(=O)n(-c2ccccc2)n1C | 4.95 µM
CCOc1ccc(OCC(=O)c2c(O)c3ccccc3oc2=O)cc1 | 3.4 µM
Cc1ccc(N2NC(=O)/C(=C\c3cc4c(cc3[N+](=O)[O-])OCO4)C2=O)cc1C | > 10 µM (inactive)
O=C(O)Cc1ccc(N=Cc2c(O)ccc3ccccc23)cc1 | 3.85 µM
CC(C)Cc1nn2c(=O)cc(O)nc2s1 | 8.79 µM
CC(=O)N1CCN(CCN=CC2=C(O)CC(c3cccs3)CC2=O)CC1 (stereo not drawn) | > 10 µM (inactive)
CCc1ccc(CC2S/C(=C(\C#N)C(C)=O)NC2=O)cc1 (stereo not drawn) | > 10 µM (inactive)
CC1=CS(=O)(=O)CC1Sc1nc2ccccc2[nH]1 (stereo not drawn) | > 10 µM (inactive)
CCC(C)OC(=O)C1C(c2ccccc2)C(C(=O)O)C1c1ccccc1 (stereo not drawn) | 8.26 µM
Cc1c(NC(=O)C(=O)/C=C(\O)c2ccc(Cl)cc2)c(=O)n(-c2ccccc2)n1C | 3.19 µM
CCOC(=O)C1C(=O)C(C(C)=O)C(=O)CC1CC(C)SCC (stereo not drawn) | 2.06 µM
O=C(Oc1cc(=O)n2ccccc2n1)c1ccccc1 | 7.19 µM
Nn1c(-c2ccccn2)nnc1-c1ccccn1 | > 10 µM (inactive)
CN1CCN(CC(=O)Nc2ccc(Cl)cc2Cl)CC1 | > 10 µM (inactive)
CC(=C1C(=O)c2ccccc2C1=O)N1CCN(c2ccccn2)CC1 | 7.21 µM
O=C(Nc1ccc(S(=O)(=O)N2CCc3ccccc3C2)cc1)c1ccccc1 | > 10 µM (inactive)
CN=C(SCc1cc2c(cc1Cl)OCO2)c1c(O)n(C)c(=O)n(C)c1=O | 6.46 µM
O=C1CC(c2ccc(F)cc2)CC(O)=C1C=NCCN1CCN(C(=O)Nc2ccccc2)CC1 (stereo not drawn) | 7.09 µM

SMILES | EC50
CCCCN(CCCC)c1ccc(C(=O)c2ccccc2C(=O)O)c(O)c1 | 6.81 µM
O=C1c2ccccc2-c2onc3c(Oc4ccccc4)cc(O)c1c23 | 6.05 µM
CCCCn1c(/N=C/c2ccccc2NS(=O)(=O)c2ccc(C)cc2)nc2ccccc21 | 3.53 µM
COC(=O)CCS(=O)(=O)c1nc(-c2ccccc2)cc(C(F)(F)F)n1 | 1.99 µM
CCCc1nc2c(c(=O)c3ccccc3n2C)c(=O)n1C1CCCCCC1 | > 10 µM (inactive)
O=S(=O)(Nc1cccc2c1CCCC2)c1ccc(Cl)cc1 | > 10 µM (inactive)
COCCCNC(CC(=O)Nc1ccc(OC)cc1OC)C(=O)O (stereo not drawn) | > 10 µM (inactive)
C=CS(=O)(=O)c1ccc(Oc2ccc(S(=O)(=O)C=C)cc2)cc1 | 7.12 µM
COc1ccc(/C=C(\C#N)C(=O)N2CCOCC2)cc1Br | 8.72 µM
COC(=O)c1sc2ncn(-n3c(C)ccc3C)c(=O)c2c1C | > 10 µM (inactive)
CCc1ccc(C(=O)CN2C(=O)NC(C)(CCc3ccccc3)C2=O)cc1 (stereo not drawn) | > 10 µM (inactive)
Cc1nn(C(C)(C)C)c(OC(=O)c2ccc(Br)o2)c1Sc1ccccc1 | 7.84 µM
CC(=O)c1c(O)cc2n(c1=O)-c1ccc(Cl)cc1C2(C)C | 7.34 µM
COc1cc(/C=C/C(=O)C2C(=O)C=C(C)OC2=O)cc(OC)c1O (stereo not drawn) | 6.69 µM
Cc1ccc2nc(N3C(=O)C(O)=C(C(=O)c4ccco4)C3c3cccs3)sc2c1 (stereo not drawn) | 6.68 µM
O=C(/C=C/c1ccccc1)Nc1ncn[nH]1 | > 10 µM (inactive)
CS(=O)(=O)c1nc(-c2ccccc2)cc(C(F)(F)F)n1 | 3.32 µM
Cc1cc(C2C(C#N)=C(N)Oc3n[nH]c(C)c32)c(C)s1 (stereo not drawn) | > 10 µM (inactive)
CCCC(=O)Nc1ccc(C(=O)NNC(=S)NC(=O)c2cccs2)cc1 | > 10 µM (inactive)
C=CCN(CC=C)S(=O)(=O)c1ccc2nc(NC(=O)C(C)C)sc2c1 | > 10 µM (inactive)
O=C(/C(=C/c1ccccc1)n1cncn1)c1ccc(Cl)cc1Cl | 1.07 µM
COc1ccc(-c2cc(N)n(S(=O)(=O)c3c(F)c(F)c(F)c(F)c3F)n2)cc1OC | 6.84 µM
CC1(C)Cc2ccccc2-c2nnc(SCC(=O)Nc3ccc4c(c3)OCO4)n21 | > 10 µM (inactive)
Cc1oc2c(c(=O)c1C)C(=O)CC(c1ccccc1)C2 (stereo not drawn) | 7.82 µM
CCc1oc2ccccc2c1C(=O)CCN1CCCCC1 | 8.21 µM
N#Cc1cc(C(=O)c2cc(F)ccc2O)cn(-c2nccs2)c1=O | > 10 µM (inactive)
